Measured values: ChEMBL document CHEMBL3860043, “Non-Acidic Free Fatty Acid Receptor 4 Agonists with Antidiabetic Activity” (J Med Chem, 2016)
≈ marks a conversion by molar mass, not a printed value. Calls of active or inactive are those of the source. No cut-off for these calls is given here.

What was measured:
[1] = target: T1, Free fatty acid receptor 4 (Homo sapiens, UniProt Q5NUL3); experiment: Agonist activity at C-terminal YFP-tagged human FFA4 expressed in HEK293 cells in presence of coelentrazine h by BRET based beta-arrestin-2 interaction assay; assay type: cell-based
T1 sequence (Q5NUL3 whole entry): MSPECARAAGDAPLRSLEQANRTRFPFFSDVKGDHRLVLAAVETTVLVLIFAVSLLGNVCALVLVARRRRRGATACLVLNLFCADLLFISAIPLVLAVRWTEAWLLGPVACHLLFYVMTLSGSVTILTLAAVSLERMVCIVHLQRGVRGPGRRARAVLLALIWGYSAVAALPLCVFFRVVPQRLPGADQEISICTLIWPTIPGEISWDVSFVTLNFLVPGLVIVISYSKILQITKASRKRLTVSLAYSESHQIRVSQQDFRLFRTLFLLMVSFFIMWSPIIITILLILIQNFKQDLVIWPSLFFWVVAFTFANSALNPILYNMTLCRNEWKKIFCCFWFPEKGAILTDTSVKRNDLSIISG
Summary of the method: (§1)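 HEK293 cells co-transfected with C-terminal eYFP-fused human FFA4 and β-arrestin-2–Renilla luciferase; plated 24 h post-transfection, used 24 h later. After an HBSS wash, coelenterazine h (2.5 µM) for 15 min, with ligands present for the final 5 min, 37 °C. BRET taken as the 535/475 nm emission ratio. Efficacy relative to 100 µM reference agonist. Three-parameter sigmoidal fits; mean ± S.E. of 2-4 independent experiments.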

[2] = target: T2, Free fatty acid receptor 4 (Homo sapiens) (UniProt Q5NUL3); experiment: Agonist activity at C-terminal YFP-tagged human FFA4 expressed in HEK293 cells in presence of coelentrazine h by BRET based beta-arrestin-2 interaction assay relative to 100 uM […]; assay type: cell-based; summary of the method: as §1
T2 sequence (whole entry): T1 sequence (Q5NUL3 whole entry)

Mus musculus = experiment: Reduction in plasma glucose level in mouse at 10 mg/kg, po dosed 15 mins before oral glucose challenge by OGTT method; assay type: functional, organism-based
Summary of the method: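 Mice fasted 5 h and given compound orally at 10 mg/kg, 15 min before an oral glucose load of 3 g/kg. Tail-tip blood sampled under local anesthetic 30 min before and immediately before the load, and at 30, 60, 90, 120 and 180 min after it. Glucose measured in duplicate by glucose oxidase colorimetric assay; n=6 mice per group.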

[3] = target: T3, Free fatty acid receptor 1 (Homo sapiens, UniProt O14842); experiment: Antagonist activity against human FFA1 expressed in human Flp-In T-REx293 cells assessed as as reduction in TUG424-induced response by Fura2-AM dye based calcium mobilization assay; assay type: functional, cell-based
Summary of the method: (§2)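 Flp-In T-REx 293 cells with inducible human FFA1, seeded at 50000 cells/well and induced with 100 ng/ml doxycycline after 3-4 h adherence. Next day loaded with Fura2-AM for 45 min, washed, then preincubated 15 min in HBSS with test ligand before 300 nM agonist challenge. Fura2 340:380 ratio change read at 510 nm emission. Inhibition expressed as % reduction of the agonist response.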

[4] = Lipophilicity, log D of the compound at pH 7.4; assay type: physicochemical; conditions: buffer
[5] = target: T1, Free fatty acid receptor 4; experiment: Agonist activity at human FFA4 expressed in human Flp-In T-REx293 cells by Fura2-AM dye based calcium mobilization assay; assay type: functional, cell-based
Summary of the method: (§3)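 Flp-In T-REx 293 cells with doxycycline-inducible human FFA4 seeded at 50000 cells/well and induced overnight with 100 ng/ml doxycycline. Loaded with Fura2-AM for 45 min, washed three times in HBSS, equilibrated 15 min, then ligand added. Emission at 510 nm with 340/380 nm excitation; response is the change in 340:380 ratio. Efficacy relative to 100 µM reference agonist; 2-4 independent experiments, sigmoidal fits.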

[6] = Solubility in PBS buffer; assay type: physicochemical
[7] = target: T2, Free fatty acid receptor 4 (Homo sapiens); experiment: Agonist activity at human FFA4 expressed in human Flp-In T-REx293 cells by Fura2-AM dye based calcium mobilization assay relative to 100 uM […]; assay type: functional, cell-based; summary of the method: as §3
[8] = target: T4, Free fatty acid receptor 4 (Mus musculus, UniProt Q7TMA4); experiment: Agonist activity mouse FFA4 by Gq-dependent calcium mobilization assay; assay type: functional
T4 sequence (Q7TMA4 whole entry): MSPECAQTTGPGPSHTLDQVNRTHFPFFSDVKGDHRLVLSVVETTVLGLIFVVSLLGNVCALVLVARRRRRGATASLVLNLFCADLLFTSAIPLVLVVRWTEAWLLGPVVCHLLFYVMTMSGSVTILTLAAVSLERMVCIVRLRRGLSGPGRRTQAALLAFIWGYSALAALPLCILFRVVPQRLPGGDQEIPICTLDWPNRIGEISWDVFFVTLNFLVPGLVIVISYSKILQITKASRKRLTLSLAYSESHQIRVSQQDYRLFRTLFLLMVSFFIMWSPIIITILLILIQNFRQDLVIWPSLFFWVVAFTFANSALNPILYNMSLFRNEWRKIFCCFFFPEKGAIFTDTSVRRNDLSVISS

[9] = target: T3, Free fatty acid receptor 1; experiment: Antagonist activity against human FFA1 expressed in human Flp-In T-REx293 cells assessed as as reduction in 300 nM TUG424-induced response by Fura2-AM dye based calcium mobilization assay relative to untreated control; assay type: functional, cell-based; summary of the method: as §2

T3 sequence (O14842 whole entry): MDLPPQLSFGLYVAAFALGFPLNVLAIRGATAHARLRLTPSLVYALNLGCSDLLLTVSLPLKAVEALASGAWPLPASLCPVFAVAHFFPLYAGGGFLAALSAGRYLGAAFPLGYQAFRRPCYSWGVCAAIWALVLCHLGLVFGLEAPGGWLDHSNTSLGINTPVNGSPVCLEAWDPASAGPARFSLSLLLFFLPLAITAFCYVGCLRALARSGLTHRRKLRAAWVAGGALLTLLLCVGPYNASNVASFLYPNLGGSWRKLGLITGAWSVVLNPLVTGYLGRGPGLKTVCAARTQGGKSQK

| EC50 ([1]; read-out: pEC50 (converted)) [µM] | Emax [2] [%] | IC50 [3] [µM] | logD [4] | EC50 [5] [µM] | solubility [6] [µM] | Emax [7] [%] | EC50 [8] [µM] | Imax [9] [%] | EC50 [1] [µM] | SMILES | Activity (Mus musculus) |
| --- | --- | --- | --- | --- | --- | --- | --- | --- | --- | --- | --- |
| 1.66 | 87 | 0.617 | – | 2.34 | – | 29 | – | 43 | – | N#Cc1ccc(Oc2cc(F)cc(N3Cc4ccccc4S3(=O)=O)c2)cc1 | – |
| 1.26 | 97 | > 100 | – | 1.7 | – | 120 | – | – | – | O=S1(=O)c2ccccc2CN1c1cc(F)cc(Oc2ccncc2)c1 | – |
| 0.234 | 101 | 3.89 | – | 0.38 | – | 78 | – | 47 | < 10 | O=S1(=O)c2ccccc2CN1c1cc(F)cc(Oc2ccccc2)c1 | – |
| 2.63 | 87 | 25.1 | – | 4.47 | – | 14 | – | 51 | – | Cc1cccc(Oc2cc(F)cc(N3Cc4ccccc4S3(=O)=O)c2)c1 | – |
| 0.437 | 91 | 2.88 | – | 1.1 | – | 38 | – | 52 | – | Cc1ccc(Oc2cc(F)cc(N3Cc4ccccc4S3(=O)=O)c2)cc1 | – |

Second part, the compound before the results:

| SMILES | EC50 ([1]; read-out: pEC50 (converted)) [µM] | Emax [2] [%] | IC50 [3] [µM] | logD [4] | EC50 [5] [µM] | solubility [6] [µM] | Emax [7] [%] | EC50 [8] [µM] | Imax [9] [%] | EC50 [1] [µM] | Activity (Mus musculus) |
| --- | --- | --- | --- | --- | --- | --- | --- | --- | --- | --- | --- |
| O=C1c2ccccc2C(=O)N1c1cc(F)cc(Oc2cccnc2)c1 | 5.01 | 45 | – | – | – | – | – | – | – | – | – |
| O=S1(=O)c2ccccc2CN1c1cc(F)cc(Oc2cccnc2)c1 | 0.437 | 107 | > 100 | 3.12 | 0.302 | 11 (≈ 3.92 µg/mL) | 115 | 0.0832 | – | – | Active |
| Cc1ccccc1Oc1cc(F)cc(N2Cc3ccccc3S2(=O)=O)c1 | 2.69 | 42 | 44.7 | – | – | – | – | – | 71 | – | – |
| CCCCc1ccc(NS(=O)(=O)c2ccc(F)cc2)cc1 | 5.37 | 76 | 8.13 | – | – | – | – | – | 68 | – | – |
| O=S(=O)(Nc1ccc(Oc2ccccc2)cc1)c1ccc(F)cc1 | 3.55 | 52 | 12.9 | – | – | – | – | – | 95 | – | – |
| COc1ccc(S(=O)(=O)Nc2c(C)cc(C)cc2C)cc1 | 0.49 | 82 | – | – | – | – | – | – | – | – | – |
